According to ChEMBL document CHEMBL4706638, “Mining Natural Products for Macrocycles to Drug Difficult Targets” (J Med Chem, 2021):

Target: Keap1/Nrf2 (Homo sapiens, UniProt Q14145)
Experiment: Inhibition of Nrf2 peptide (KKKKAFFAQLQLDEETGEFL) binding to Keap1 Kelch domain (321 to 609 residues) (unknown origin) assessed as dissociation constant by surface plasmon resonance based inhibition in solution assay
Assay type: protein assay
How it was run: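 Solution-competition SPR at 20 °C in HBS-P (10 mM HEPES, 150 mM NaCl, 0.05% Tween 20, 1.0 mM TCEP, pH 7.40), 10 µL/min. Nrf2 peptide amine-coupled to CM5 chip (400–600 RU). 25 nM Keap1 Kelch domain (aa321–609) preincubated with compound, injected; initial association slopes (5–15 s) vs compound-free controls give free Keap1. KD by nonlinear regression; mean ± SD of three measurements on distinct samples.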

Chain of Keap1/Nrf2 (Q16236 whole entry, the tested form may be a part): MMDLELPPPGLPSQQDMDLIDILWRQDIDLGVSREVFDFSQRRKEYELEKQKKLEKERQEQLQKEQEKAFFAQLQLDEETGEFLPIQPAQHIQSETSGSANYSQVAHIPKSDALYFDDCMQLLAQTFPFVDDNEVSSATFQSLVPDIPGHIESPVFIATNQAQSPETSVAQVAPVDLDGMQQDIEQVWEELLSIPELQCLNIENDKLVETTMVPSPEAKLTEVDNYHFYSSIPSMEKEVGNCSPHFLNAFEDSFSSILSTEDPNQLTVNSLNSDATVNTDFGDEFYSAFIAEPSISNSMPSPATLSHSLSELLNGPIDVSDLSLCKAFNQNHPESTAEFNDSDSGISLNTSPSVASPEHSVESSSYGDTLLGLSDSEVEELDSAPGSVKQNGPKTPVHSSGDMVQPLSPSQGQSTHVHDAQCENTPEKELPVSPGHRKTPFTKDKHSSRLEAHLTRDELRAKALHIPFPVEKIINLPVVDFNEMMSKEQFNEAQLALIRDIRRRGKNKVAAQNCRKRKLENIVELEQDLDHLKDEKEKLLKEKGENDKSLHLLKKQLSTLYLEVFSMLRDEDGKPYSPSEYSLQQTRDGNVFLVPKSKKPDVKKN
Chain of Keap1/Nrf2 (Q14145 whole entry, the tested form may be a part): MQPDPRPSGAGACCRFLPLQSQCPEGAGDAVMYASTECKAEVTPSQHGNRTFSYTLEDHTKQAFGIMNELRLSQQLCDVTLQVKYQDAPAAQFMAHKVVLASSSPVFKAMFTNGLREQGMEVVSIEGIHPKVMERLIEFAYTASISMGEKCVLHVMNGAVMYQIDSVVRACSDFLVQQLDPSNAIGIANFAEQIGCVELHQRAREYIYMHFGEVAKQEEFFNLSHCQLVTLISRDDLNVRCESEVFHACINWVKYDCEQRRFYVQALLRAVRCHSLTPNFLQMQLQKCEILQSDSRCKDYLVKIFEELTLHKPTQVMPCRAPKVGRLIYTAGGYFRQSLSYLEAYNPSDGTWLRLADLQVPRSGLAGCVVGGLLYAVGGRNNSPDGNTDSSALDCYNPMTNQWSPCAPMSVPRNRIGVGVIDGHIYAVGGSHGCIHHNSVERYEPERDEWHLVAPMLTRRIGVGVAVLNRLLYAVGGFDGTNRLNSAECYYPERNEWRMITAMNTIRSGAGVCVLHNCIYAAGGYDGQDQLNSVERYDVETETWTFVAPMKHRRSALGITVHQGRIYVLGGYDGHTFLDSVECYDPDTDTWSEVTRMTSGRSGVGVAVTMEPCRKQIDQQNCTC

SMILES | Kd
CC(=O)N1CCC[C@H]1C(=O)N[C@@H]1COC(=O)c2ccccc2CSC[C@H](C(=O)N(C)C)NC(=O)CNC1=O | > 500 µM
COC(=O)[C@H]1CSCc2ccccc2C(=O)OC[C@@H](NC(=O)[C@@H]2C[C@@H](O)CN2C(C)=O)C(=O)N1 | 270 µM
CCN(CC)C(=O)[C@H]1CSCc2ccccc2C(=O)OC[C@@H](NC(=O)[C@@H]2CCCN2C(C)=O)C(=O)N1 | > 500 µM
CC(=O)N1CCC[C@H]1C(=O)N[C@@H]1CCOC(=O)c2ccccc2CSC[C@H](C(=O)N(C)C)NC1=O | > 500 µM
CSC[C@@H](NC(=O)[C@@H](COC(=O)c1ccccc1)NC(=O)[C@@H]1CCCN1C(C)=O)C(=O)N(C)C | 406 µM
CC(=O)N1CCC[C@H]1C(=O)N[C@@H]1COC(=O)c2ccccc2CSC[C@H](C(N)=O)NC1=O | > 500 µM

Now from value to molecule:

Kd | SMILES
> 500 µM | COC(=O)[C@@H]1CSCc2ccccc2C(=O)OC[C@H](NC(=O)[C@@H]2CCCN2C(C)=O)C(=O)N1
209 µM | CNC(=O)[C@H]1CSCc2ccccc2C(=O)OC[C@@H](NC(=O)[C@@H]2CCCN2C(C)=O)C(=O)N1
> 500 µM | COC(=O)[C@H]1CSCc2ccccc2C(=O)OC[C@@H](NC(=O)[C@H]2CCCN2C(C)=O)C(=O)N1
> 500 µM | COC(=O)[C@H]1CSCc2ccccc2C(=O)OC[C@H](NC(=O)[C@@H]2CCCN2C(C)=O)C(=O)N1
> 500 µM | COC(=O)[C@@H]1CSCc2ccccc2C(=O)OC[C@@H](NC(=O)[C@@H]2CCCN2C(C)=O)C(=O)N1
237 µM | COC(=O)[C@H]1CSCc2ccccc2C(=O)OC[C@@H](NC(=O)[C@@H]2CCCN2C(C)=O)C(=O)N1
